Test results published in publication PMC6722387 (Cellular and Molecular Gastroenterology and Hepatology, 2019).

Key:
[1] = tested on: human intestinal tissue; conditions: human intestinal tissue / human in vivo; cited from earlier work
[2] = tested on: human iPS-IECMs; assay: Determination of Fg value; assay type: in vitro ADME; conditions: 3 μM MDZ apical, 60-minute incubation
Method in brief: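 Monolayers on inserts were preincubated 10 min at 37°C in HBSS with 10 mM HEPES, pH 7.4. Apical: 3 μM midazolam in HBSS; basolateral: HBSS with 0.1% DMSO. After 60 min at 37°C, both chambers and the twice-washed cells were collected into acetonitrile/ethanol (7:3) with candesartan internal standard. Midazolam and 1′-OH midazolam were quantified by UPLC-MS/MS. Fg was derived from summed metabolite across all compartments plus basolateral and cellular midazolam.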

[3] = tested on: human iPS-IECMs; assay: LY permeability test across human iPS-IECMs; assay type: in vitro ADME; conditions: Ad-LacZ- and Ad-TF-transduced cells; apical to basolateral; 60 μM LY, 70 min, 37°C

Molecule	Fg (fraction passing the gut wall) [1]	Fg (fraction passing the gut wall) [2]	Lucifer yellow (LY) Papp [3]
Cc1ncc2n1-c1ccc(Cl)cc1C(c1ccccc1F)=NC2 [MDZ, midazolam]	0.57	0.73	–
LY CH Dipotassium Salt	–	–	approximately 0.44 ×10^–6 cm/s
